{"data": "Published values collected from several papers", "target": "Serine/threonine-protein kinase 32C (STK32C, Homo sapiens, UniProt Q86UX6)", "note": "Compare with care: the assays were run in different laboratories."}
{"Compound": "CN(C)C(=O)Cn1cc(-c2nc(C3(c4ccc(-c5cnc(N)nc5)cc4)CC3)no2)cn1", "read-out": "cell-free assay", "method": "competition with immobilised ligand", "tested at": "1 µM", "endpoint": "remaining binding", "value": "100%"}
{"Compound": "COc1cc(Cl)c(C(=O)N[C@@H](CN[C@H]2CC[C@@H](N)CC2)Cc2ccc(C#N)cc2)cc1-c1ccc(CN[C@H](C)c2ccc(C)cc2)o1", "read-out": "enzyme activity", "mode": "inhibitor", "tested at": "1 µM", "endpoint": "remaining activity", "value": "95%"}
{"Compound": "COc1cccc2c(NCc3ccccc3)nc(-n3c(N)nc4ccccc43)nc12", "read-out": "target engagement in cells", "mode": "inhibitor", "method": "chemoproteomics", "tested at": "20 mM", "endpoint": "inhibition", "value": "13.6%"}
{"Compound": "CS(=O)(=O)Nc1cccc(-c2csc(NC(=O)CSc3nc4nccnc4c(=O)n3CCc3ccccc3)n2)c1", "read-out": "enzyme activity", "mode": "inhibitor", "tested at": "10 µM", "endpoint": "inhibition", "value": "-5%"}
{"Compound": "CC(C)(O)[C@H]1CC[C@H](Nc2ccc3ncc(-c4cccc(C(F)(F)F)c4)n3n2)CC1", "read-out": "enzyme activity", "mode": "inhibitor", "tested at": "1 µM", "endpoint": "remaining activity", "value": "83.2%"}
{"Compound": "CN1CC(Oc2cnc(C#N)cc2-c2ccn3nc(NC(=O)C4CC4)cc3c2)C1", "read-out": "enzyme activity", "mode": "inhibitor", "tested at": "1 µM", "endpoint": "inhibition", "value": "-5%"}
{"Compound": "Cc1nc(C2CCN(C(=O)c3ccc(OC(F)(F)F)cc3N)CC2)c2ncc(N3CCN(C)CC3)cc2n1", "read-out": "cell-free assay", "method": "competition with immobilised ligand", "tested at": "1 µM", "endpoint": "remaining binding", "value": "100%"}
{"Compound": "O=C(Nc1cnn(-c2csc(C(=O)NC3COC3)c2)c1)Nc1ccccc1Cl", "read-out": "enzyme activity", "mode": "inhibitor", "tested at": "5 µM", "endpoint": "remaining activity", "value": "113%"}
{"Compound": "O=C(CSc1nc2nccnc2c(=O)n1CCc1ccccc1)Nc1nccs1", "read-out": "enzyme activity", "mode": "inhibitor", "tested at": "10 µM", "endpoint": "inhibition", "value": "-9%"}
{"Compound": "O=C(Nc1cnn(-c2csc(C(=O)NC3COC3)c2)c1)Nc1c(F)cccc1Cl", "read-out": "enzyme activity", "mode": "inhibitor", "tested at": "5 µM", "endpoint": "remaining activity", "value": "90.7%"}
{"Compound": "Cc1ccc(C(=O)Nc2ccc(CN3CCN(C)CC3)c(C(F)(F)F)c2)cc1C#Cc1cnc2cccnn12", "read-out": "enzyme activity", "tested at": "23.5 nM", "endpoint": "remaining activity", "value": "100%"}
{"Compound": "CCCCNc1ncc2c(-c3ccc(F)cc3)nn(C[C@H]3CC[C@H](N)CC3)c2n1", "read-out": "target engagement in cells", "mode": "inhibitor", "method": "chemoproteomics", "tested at": "20 mM", "endpoint": "inhibition", "value": "55%"}
{"Compound": "Nc1ncnc2occ(-c3ccc(NC(=O)Nc4cc(C(F)(F)F)ccc4F)cc3)c12", "read-out": "cell-free assay", "tested at": "20 µM", "endpoint": "remaining signal", "value": "91%"}
